Laboratory results reported in ChEMBL document CHEMBL1773015, “2-Arylbenzothiazole, benzoxazole and benzimidazole derivatives as fluorogenic substrates for the detection of nitroreductase and aminopeptidase activity in clinically important bacteria” (Bioorg Med Chem, 2011).
Activity calls are given as the source filed them. The calls are words filed in the database; no cut-off is given here.

What was measured:
Enterobacter cloacae [1] = experiment: Binding affinity to Enterobacter cloacae NCTC 11936 aminopeptidase assessed as fluorescent colonies after 24 hrs by fluorescence staining
How it was run: (§1)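 Substrate in 1-methyl-2-pyrrolidone was mixed into molten Columbia agar at 50 °C (final 100 mg/L). NCTC strains were subcultured on Columbia agar and suspended in 0.85% saline to 10⁸ CFU/mL by densitometer. Plates were spread for single colonies and incubated at 37 °C in air for 24 h. Colonies were viewed under UV light (365 nm) and fluorescence intensity and colour scored visually; growth was also scored.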

Pseudomonas aeruginosa [2] = experiment: Binding affinity to Pseudomonas aeruginosa NCTC 10662 aminopeptidase assessed as fluorescent colonies after 24 hrs by fluorescence staining; how it was run: as §1
Providencia rettgeri [3] = experiment: Binding affinity to Providencia rettgeri NCTC 7475 aminopeptidase assessed as fluorescent colonies after 24 hrs by fluorescence staining; how it was run: as §1
Escherichia coli [4] = experiment: Binding affinity to Escherichia coli NCTC 10418 aminopeptidase assessed as fluorescent colonies after 24 hrs by fluorescence staining; how it was run: as §1
Morganella morganii [5] = experiment: Binding affinity to Morganella morganii WS 462403 aminopeptidase assessed as fluorescent colonies after 24 hrs by fluorescence staining; how it was run: as §1
Serratia marcescens [6] = experiment: Binding affinity to Serratia marcescens NCTC 10211 aminopeptidase assessed as fluorescent colonies after 24 hrs by fluorescence staining; how it was run: as §1
[7] = tested on: Staphylococcus epidermidis; experiment: Binding affinity to Staphylococcus epidermidis NCTC 11047 nitroreductase assessed as fluorescent colonies after 24 hrs by fluorescence staining
How it was run: (§2)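 Columbia agar plates contained substrate at a final 100 mg/L, added from a 1-methyl-2-pyrrolidone solution to molten agar at 50 °C. Inoculum was a 10⁸ CFU/mL suspension in 0.85% saline, spread for single colonies, then incubated at 37 °C in air for 24 h. Colony fluorescence under UV light (365 nm) was graded as strong, moderate, weak or none, with colour noted.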

Providencia rettgeri [8] = experiment: Binding affinity to Providencia rettgeri NCTC 7475 nitroreductase assessed as fluorescent colonies after 24 hrs by fluorescence staining; how it was run: as §2
Enterobacter cloacae [9] = experiment: Binding affinity to Enterobacter cloacae NCTC 11936 nitroreductase assessed as fluorescent colonies after 24 hrs by fluorescence staining; how it was run: as §2
Escherichia coli [10] = experiment: Binding affinity to Escherichia coli NCTC 10418 nitroreductase assessed as fluorescent colonies after 24 hrs by fluorescence staining; how it was run: as §2
Serratia marcescens [11] = experiment: Binding affinity to Serratia marcescens NCTC 10211 nitroreductase assessed as fluorescent colonies after 24 hrs by fluorescence staining; how it was run: as §2
Enterococcus faecium = experiment: Binding affinity to Enterococcus faecium NCTC 7171 nitroreductase assessed as fluorescent colonies after 24 hrs by fluorescence staining
Streptococcus pyogenes = experiment: Binding affinity to Streptococcus pyogenes NCTC 8306 nitroreductase assessed as fluorescent colonies after 24 hrs by fluorescence staining; how it was run: as §2
Staphylococcus aureus [12] = experiment: Binding affinity to Staphylococcus aureus NCTC 6571 nitroreductase assessed as fluorescent colonies after 24 hrs by fluorescence staining; how it was run: as §2
Enterococcus faecalis = experiment: Binding affinity to Enterococcus faecalis NCTC 775 nitroreductase assessed as fluorescent colonies after 24 hrs by fluorescence staining; how it was run: as §2
Listeria monocytogenes = experiment: Binding affinity to Listeria monocytogenes NCTC 11994 nitroreductase assessed as fluorescent colonies after 24 hrs by fluorescence staining; how it was run: as §2
Staphylococcus aureus [13] = experiment: Binding affinity to Staphylococcus aureus (MRSA) NCTC 11939 nitroreductase assessed as fluorescent colonies after 24 hrs by fluorescence staining; how it was run: as §2
Pseudomonas aeruginosa [14] = experiment: Binding affinity to Pseudomonas aeruginosa NCTC 10662 nitroreductase assessed as fluorescent colonies after 24 hrs by fluorescence staining; how it was run: as §2
Morganella morganii [15] = experiment: Binding affinity to Morganella morganii WS 462403 nitroreductase assessed as fluorescent colonies after 24 hrs by fluorescence staining; how it was run: as §2

Compound	Activity (Enterobacter cloacae [1])	Activity (Pseudomonas aeruginosa [2])	Activity (Providencia rettgeri [3])	Activity (Escherichia coli [4])	Activity (Morganella morganii [5])	Activity (Serratia marcescens [6])	Activity [7]	Activity (Providencia rettgeri [8])	Activity (Enterobacter cloacae [9])	Activity (Escherichia coli [10])	Activity (Serratia marcescens [11])	Activity (Enterococcus faecium)	Activity (Streptococcus pyogenes)	Activity (Staphylococcus aureus [12])	Activity (Enterococcus faecalis)	Activity (Listeria monocytogenes)	Activity (Staphylococcus aureus [13])	Activity (Pseudomonas aeruginosa [14])	Activity (Morganella morganii [15])
C[C@H](N)C(=O)Nc1ccccc1-c1nc2ccccc2o1	Active	Active	Active	Active	Active	Active													
O=[N+]([O-])c1ccc(F)cc1-c1nc2ccccc2o1							inactive	Active	Active	Active	Active	inactive	inactive	Active	inactive	inactive	Active	inactive	Active
Cn1c(-c2ccccc2[N+](=O)[O-])nc2ccccc21							inactive	inactive	inactive	inactive	inactive	inactive	inactive	inactive	inactive	inactive	inactive	inactive	Active
O=[N+]([O-])c1ccc(Cl)cc1-c1nc2ccccc2o1							inactive	Active	Active	Active	Active	inactive	inactive	Active	inactive	inactive	Active	Active	Active
O=[N+]([O-])c1ccccc1-c1nc2ccccc2s1							Active	Active	Active	Active	Active	inactive	inactive	Active	inactive	inactive	Active	inactive	Active
O=[N+]([O-])c1ccccc1-c1nc2ccccc2o1							Active	Active	Active	Active	Active	inactive	inactive	Active	inactive	inactive	Active	Active	Active
O=[N+]([O-])c1ccc(Cl)cc1-c1nc2ccccc2s1							inactive	Active	Active	Active	Active	inactive	inactive	Active	inactive	inactive	Active	Active	Active
COc1cc(-c2nc3ccccc3s2)c([N+](=O)[O-])cc1OC							Active	Active	Active	Active	Active	inactive	inactive	Active	inactive	inactive	Active	Active	Active
NCCC(=O)Nc1ccccc1-c1nc2ccccc2s1	inactive	Active	inactive	Active	Active	Active													
C[C@H](N)C(=O)Nc1ccccc1-c1nc2ccccc2s1	Active	Active	Active	Active	Active	Active													
Cn1c(-c2cc(Cl)ccc2[N+](=O)[O-])nc2ccccc21							inactive	Active	Active	Active	Active	inactive	inactive	Active	inactive	inactive	Active	Active	Active
NCCC(=O)Nc1ccccc1-c1nc2ccccc2o1	Active	Active	Active	Active	Active	Active													
O=[N+]([O-])c1ccc(F)cc1-c1nc2ccccc2s1							inactive	Active	Active	Active	Active	inactive	inactive	Active	inactive	inactive	Active	inactive	Active
COc1cc(-c2nc3ccccc3o2)c([N+](=O)[O-])cc1OC							inactive	Active	Active	Active	Active	inactive	inactive	Active	inactive	inactive	Active	inactive	Active
